# This is a sample that favours compounds with a hit; in the whole collection about 3.5% have one here.
# Apaf1 inhib: inhibitors of human Apaf-1 apoptosome; O14727; reconstituted apoptosome caspase-3 activity, DEVD-Rh110 fluorescence; inhibition, % at 20 µM; AID 489030; 0.71% of 330,000 active; active = inhibition of at least 40% at 20 µM
#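 Material: reconstituted apoptosome with Apaf-1, cytochrome c, caspase-9, procaspase-3, dATP / Buffer or medium: pH 7.5 Hepes buffer with CHAPS, BSA, DTT / Also added: cytochrome c with DEVD-Rh110 / Schedule: compound with Apaf-1, dATP, procaspase-3 30 min, then 50 min reaction, room temperature / Technique: rhodamine 110 fluorescence at Ex 480/Em 540 nm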
# PAFAH1B2 FP inh: blocks human PAF acetylhydrolase 1b catalytic subunit 2; P68402; recombinant PAFAH1B2, FP-rhodamine activity probe, fluorescence polarization; inhibition, % at 3.39 µM; 1.2% of 340,000 active; AID 492953;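 active = inhibition above the mean of all tested compounds plus 3 SD, cut at about 24% in these data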
# pPAFAH FP inh: pPAFAH (human) enzyme inhibition | recombinant pPAFAH, FP-rhodamine probe fluorescence polarization | 1.5% of 330,000 active | Q13093 | AID 463082 | inhibition, % at 3.39 µM;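 active = inhibition above the mean inhibition across the screen plus 3 SD, cut at about 25% in these data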;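 note: inhibitors block binding of the rhodamine activity-based probe so polarization drops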
# Target sequence (Q13093 whole entry, looked up): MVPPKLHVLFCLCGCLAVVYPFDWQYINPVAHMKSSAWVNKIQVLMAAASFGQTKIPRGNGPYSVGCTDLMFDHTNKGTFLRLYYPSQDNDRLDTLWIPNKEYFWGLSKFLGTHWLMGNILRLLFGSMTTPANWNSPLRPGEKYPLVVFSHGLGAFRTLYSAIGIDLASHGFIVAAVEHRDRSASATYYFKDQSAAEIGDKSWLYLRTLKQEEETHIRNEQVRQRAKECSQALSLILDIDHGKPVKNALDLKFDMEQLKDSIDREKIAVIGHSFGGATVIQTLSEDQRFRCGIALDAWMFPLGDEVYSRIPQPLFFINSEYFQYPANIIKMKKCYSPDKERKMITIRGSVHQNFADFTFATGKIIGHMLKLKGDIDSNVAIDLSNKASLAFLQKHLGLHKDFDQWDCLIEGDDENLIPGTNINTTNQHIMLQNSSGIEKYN
# PAFAH2 inh: PAFAH2 (human) inhibition; Q99487; AID 492956; 0.99% of 340,000 active; recombinant PAFAH2, FP-rhodamine activity probe, fluorescence polarization; inhibition, % at 3.39 µM;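 active = inhibition above the mean over all tested compounds plus 3 SD, cut at about 30% in these data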;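 note: inhibitors block probe labeling of enzyme so polarization drops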
# PREPL inh: human PREPL enzyme inhibition. 0.68% of 320,000 active. Q4J6C6. inhibition, % at 5.96 µM. AID 2751. recombinant PREPL, fluorescence polarization activity-based probe; in the data active = inhibition above about 43%
# PAFAH1B3 inh: inhibitors of human PAFAH1B3 | Q15102 | recombinant PAFAH1B3, FP-rhodamine probe, fluorescence polarization | inhibition, % at 3.39 µM | 0.28% of 340,000 active | AID 492972;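 active = inhibition above the screen-wide average of all tested compounds plus 3 SD, cut at about 25% in these data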
# pPAFAH confirm: confirmation of human plasma PAF acetylhydrolase (pPAFAH) inhibitors; shares compounds with pPAFAH FP inh; recombinant pPAFAH, FP-Rh probe fluorescence polarization; inhibition, % at 3.39 µM; 72% of 2,300 active;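 active = mean inhibition of the triplicate above the hit cutoff set for the earlier primary screen, cut at about 25% in these data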
# Apaf-1 inh conf: Apaf-1 inhibition, single-dose confirmed | shares compounds with Apaf1 inhib | reconstituted apoptosome, caspase-3 DEVD-Rh110 fluorescence | inhibition, % at 20 µM | 25% of 1,800 active | AID 504614;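 active = mean inhibition of at least 40% at 20 µM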
# Rh110 interf inh: interferes with Rh110 fluorescence, flagging false Apaf-1 inhibitors; shares compounds with Apaf1 inhib; Rh110 fluorescence interference, quenched caspase reaction; activation (fluorescence interference), % at 20 µM; 1,800 tested, under 10 active;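 active = signal rise of 40% or more at 20 µM, treated as a fluorescence artifact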
# PAFAH2 confirm: PAFAH2 (human) inhibition, confirmed. inhibition, % at 3.39 µM. 65% of 2,300 active. recombinant PAFAH2, FP-rhodamine activity probe, fluorescence polarization. shares compounds with PAFAH2 inh. AID 493030;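 active = mean inhibition over three repeats above a set limit taken from the earlier primary screen, cut at about 30% in these data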;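 note: inhibitor blocks binding of rhodamine activity probe so polarization falls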
# PAFAH1B3 conf FP: confirmation of human PAFAH1B3 inhibitors | 30% of 390 active | inhibition, % at 3.39 µM | shares compounds with PAFAH1B3 inh | recombinant PAFAH1B3, FP-Rh activity-based probe, fluorescence polarization | AID 493032;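 active = average inhibition over triplicate runs above the hit cutoff set in the earlier primary screen, cut at about 25% in these data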
# Numbers stand for hits; - = inactive; . = no result shown.
SMILES,Apaf1 inhib,PAFAH1B2 FP inh,pPAFAH FP inh,PAFAH2 inh,PREPL inh,PAFAH1B3 inh,pPAFAH confirm,Apaf-1 inh conf,Rh110 interf inh,others
O=C(Nc1ccc(N2CCOCC2)cc1)Nc1ccc2nc(-c3ccco3)c(-c3ccco3)nc2c1,-,-,45,-,-,28,-,.,.,PAFAH1B3 conf FP=-
Oc1ccc(C[C@@H]2CNCCN2CCc2cccc3ccccc23)cc1,-,-,-,-,-,-,.,.,.,
COc1cc2c(cc1OC)CN(Cc1ccc(C)s1)CC2,-,-,-,-,-,-,.,.,.,
CN(C)S(=O)(=O)c1cccc(NC(=O)COC(=O)/C=C/c2ccco2)c1,95,-,-,55,-,-,.,-,-,PAFAH2 confirm=47
O=C(CSc1nnc(-c2ccco2)c(-c2ccco2)n1)Nc1ccccc1,-,-,59,42,-,-,-,.,.,PAFAH2 confirm=-
CCOc1ccc2noc3c2c1C(=O)c1ccccc1-3,76,-,-,31,-,-,.,56,-,PAFAH2 confirm=-
CCSc1nc2cc(OC)c(OC)cc2c(=O)n1CCc1ccccc1,-,-,-,-,-,-,.,.,.,
COc1ccccc1CNC(=O)COC(=O)c1cc(-c2ccco2)nc2ccccc12,-,-,56,33,-,-,-,.,.,PAFAH2 confirm=-
CCn1c(CSc2nc3ccccc3s2)nnc1SCC(=O)c1ccc(O)c(O)c1,-,-,40,50,-,-,94,.,.,PAFAH2 confirm=-
C=CCNC(=S)NN=C1CCCCCCC1,-,-,-,-,-,-,.,.,.,
COc1ccc(-c2nn(-c3ccccc3)cc2C2CC(c3cccs3)=NN2C(=O)CCCC(=O)O)cc1 (centres undefined),-,-,-,-,-,-,.,.,.,
CC(=O)NC1N=C(C)N(c2ccccc2)C1=O (centres undefined),70,-,-,-,-,-,.,-,-,
CCCCNC(=O)C1c2ccccc2Oc2ccccc21,-,-,-,-,-,-,.,.,.,
Nc1cc(S(=O)(=O)O)cc([N+](=O)[O-])c1O,-,-,-,-,-,-,.,.,.,
Cc1ccccc1-c1cc2nc(C)c(Cl)c(=O)n2[nH]1,-,-,-,-,-,-,.,.,.,
Cc1ccc(Cl)cc1NS(=O)(=O)c1ccccc1,.,-,.,-,.,-,.,.,.,
CN(C)c1cccc2c1C(=O)c1ccccc1C2=O,-,-,-,-,-,-,.,.,.,
Cc1c(Cl)cccc1N=C1SCCN1C(=O)CN1C(=O)NC2(CCCC2)C1=O,40,-,-,30,-,-,.,-,-,PAFAH2 confirm=-
Cc1cc(SCC(=O)N/N=C/c2ccc(O)c(O)c2O)c(C)cc1Br,49,-,57,-,-,-,75,-,-,
Cc1cc(C(=O)N/N=C2\CC(=O)c3ccccc32)c(C)n1-c1ccc(F)cc1,69,-,42,-,-,-,32,-,-,
C[C@@H]1[C@H]2[C@@H]3CC[C@@H](C3)[C@H]2CN[C@H]1c1cn(Cc2ccccc2)c2ccccc12,62,-,-,-,.,-,.,-,-,
CC1CCN(S(=O)(=O)c2ccc3c(c2)N(C)C(=O)CC(=O)N3C)CC1,-,-,-,-,-,-,.,.,.,
